Published values from different studies.
Target: Ephrin type-B receptor 2 (EPHB2, Homo sapiens, UniProt P29323)
One construct used (P29323 19-1055): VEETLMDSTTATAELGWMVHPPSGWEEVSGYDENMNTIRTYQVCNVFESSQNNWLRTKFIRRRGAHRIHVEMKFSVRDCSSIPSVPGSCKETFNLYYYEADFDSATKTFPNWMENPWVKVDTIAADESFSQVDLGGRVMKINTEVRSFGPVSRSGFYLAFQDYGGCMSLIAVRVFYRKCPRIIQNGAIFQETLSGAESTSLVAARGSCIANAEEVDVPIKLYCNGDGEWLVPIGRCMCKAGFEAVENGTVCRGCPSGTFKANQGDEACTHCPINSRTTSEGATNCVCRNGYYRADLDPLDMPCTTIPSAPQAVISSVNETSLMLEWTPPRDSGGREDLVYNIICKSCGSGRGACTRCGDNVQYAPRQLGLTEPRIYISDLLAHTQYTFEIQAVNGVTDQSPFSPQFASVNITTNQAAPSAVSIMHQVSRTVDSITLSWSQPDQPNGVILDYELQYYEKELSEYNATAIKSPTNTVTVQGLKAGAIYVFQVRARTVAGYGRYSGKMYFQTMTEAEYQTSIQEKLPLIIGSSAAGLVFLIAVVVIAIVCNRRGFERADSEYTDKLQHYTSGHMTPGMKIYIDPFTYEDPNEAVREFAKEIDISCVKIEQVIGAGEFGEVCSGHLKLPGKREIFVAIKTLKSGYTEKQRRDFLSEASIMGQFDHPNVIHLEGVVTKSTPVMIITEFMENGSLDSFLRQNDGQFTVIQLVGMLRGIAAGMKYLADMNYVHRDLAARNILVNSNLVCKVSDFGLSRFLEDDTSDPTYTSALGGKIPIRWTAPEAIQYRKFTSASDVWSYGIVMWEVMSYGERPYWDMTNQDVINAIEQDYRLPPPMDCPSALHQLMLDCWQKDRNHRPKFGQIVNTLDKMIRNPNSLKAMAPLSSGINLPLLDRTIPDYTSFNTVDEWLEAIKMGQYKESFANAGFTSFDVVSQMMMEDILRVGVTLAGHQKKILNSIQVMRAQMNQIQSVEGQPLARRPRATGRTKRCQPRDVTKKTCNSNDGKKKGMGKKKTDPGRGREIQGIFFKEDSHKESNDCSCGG

SMILES | effect on | mode | method | tested at | measurement | result
Cc1ccc(NC(=O)c2ccc(CN3CCN(C)CC3)cc2)cc1Nc1nc(-c2cccnc2)cs1 | cell-free assay | – | – | 0.5 µM | remaining signal | 95.3%
Nc1ncnc2occ(-c3ccc(NC(=O)Nc4cc(C(F)(F)F)ccc4F)cc3)c12 | cell-free assay | – | – | 20 µM | remaining signal | 0%
CC(C)CC(=O)N1CCc2nc(-c3ccc(Br)cc3)nc(N(C)Cc3ccccc3)c2C1 | cell-free assay | – | competition with immobilised ligand | 0.1 µM | remaining binding | 80%
CCN(CC)CCNC(=O)c1c(C)[nH]c(/C=C2\C(=O)Nc3ccc(F)cc32)c1C | enzyme activity | inhibitor | – | 10 µM | inhibition | 90%
CN(C(=O)c1ccccc1)c1cc(N(C)c2ccc3c(c2)CCc2ccc(C(=O)NCCN4CCOCC4)cc2C3=O)ccc1F | cell-free assay | – | competition with immobilised ligand | 1 µM | remaining binding | 82%
O=C(Nc1cnn(-c2csc(C(=O)NC3COC3)c2)c1)Nc1ccccc1Cl | enzyme activity | inhibitor | – | 5 µM | remaining activity | 101%
O=C(Nc1ccc(Oc2ccc(F)cc2)cc1)N1CCc2ncccc2[C@H]1c1ccc(F)cc1 | cell-free assay | – | competition with immobilised ligand | 1 µM | remaining binding | 91%
FC(F)c1nc2ccccc2n1-c1nc(N2CCOCC2)nc(N2CCOCC2)n1 | enzyme activity | inhibitor | – | 10 µM | remaining activity | 106%
Cc1cnc(NC2CCOCC2)nc1-n1cnc(C(=O)NC(CN)c2cc(F)cc(Cl)c2)c1 (stereo not drawn) | enzyme activity | inhibitor | radiometric | 1 µM | remaining activity | 96%
CN1CC(Oc2cnc(C#N)cc2-c2ccn3nc(NC(=O)C4CC4)cc3c2)C1 | enzyme activity | inhibitor | – | 1 µM | inhibition | 4%
O=C(NS(=O)(=O)c1ccc(NCC2CCOCC2)c([N+](=O)[O-])c1)c1ccc(N2CCN(Cc3ccc(C(F)(F)F)cc3-c3ccc(Cl)cc3)CC2)cc1Oc1cnc2[nH]ccc2c1 | cell-free assay | – | competition with immobilised ligand | 1 µM | remaining binding | 100%
CCCCNc1ncc2c(-c3ccc(F)cc3)nn(C[C@H]3CC[C@H](N)CC3)c2n1 | target engagement in cells | inhibitor | chemoproteomics | 20 mM | inhibition | 94.8%
N#CCCc1ccc2c(c1)-c1[nH]c3ccc([N+](=O)[O-])cc3c1CC(=O)N2 | cell-free assay | – | – | 0.5 µM | remaining signal | 98.5%
Cc1ccc(C(=O)Nc2ccc(CN3CCN(C)CC3)c(C(F)(F)F)c2)cc1C#Cc1cnc2cccnn12 | cell-free assay | – | – | 23.5 nM | remaining signal | 49%
CNC(=O)c1cc2c(Oc3ccc(NC(=O)C4(C(=O)Nc5ccc(F)cc5)CC4)cc3)ccnc2cc1OC | enzyme activity | inhibitor | radiometric | 1 µM | inhibition | 95%
Cc1nc(C2CCN(C(=O)c3ccc(OC(F)(F)F)cc3N)CC2)c2ncc(N3CCN(C)CC3)cc2n1 | cell-free assay | – | competition with immobilised ligand | 1 µM | remaining binding | 100%
COc1cc2ncnc(Nc3ccc(Oc4ccccc4)c(C)c3C)c2cc1OC | enzyme activity | inhibitor | – | 1 µM | inhibition | 6%
CN(C)c1ccc(C=C2C(=O)Nc3ccccc32)cc1 | cell-free assay | – | – | 0.5 µM | remaining signal | 86.5%
Cc1ccc(C(=O)NCc2ccsc2)cc1C#Cc1cn(C(C)C)c2ncnc(N)c12 | enzyme activity | inhibitor | – | 1 µM | activity vs control | 2%
CNC(=O)Nc1ccc2c(c1)[C@@]1(CC2)OC(=O)N(CC(=O)N(Cc2ccc(F)cc2)[C@@H](C)C(F)(F)F)C1=O | cell-free assay | – | competition with immobilised ligand | 1 µM | remaining binding | 87%
Cc1ccc(Nc2nccc(N(C)c3ccc4c(C)n(C)nc4c3)n2)cc1S(N)(=O)=O | enzyme activity | inhibitor | – | 10 µM | inhibition | 44%
CCOc1cc(-c2nncn2C)ccc1Nc1ncc2cc(C)nc(NCC(C)(C)C)c2n1 | enzyme activity | inhibitor | FRET | 1 µM | inhibition | < 15%
CN(C)C1CCN(CC#Cc2nn(C3CCCC3)c3nc(NCc4ccccc4)ncc23)C1 (stereo not drawn) | enzyme activity | inhibitor | FRET | 0.1 µM | inhibition | 3%
COc1cc(Nc2cnc(C#N)c(O[C@H](C)CN(C)C)n2)ncc1-c1cnn(C)c1 | enzyme activity | inhibitor | radiometric | 10 µM | remaining activity | 63%
CSc1cccnc1N1CCN(Cc2nc3ccccc3[nH]2)CC1 | cell-free assay | – | competition with immobilised ligand | 1 µM | remaining binding | 99%
O=C1Nc2ccc(Cl)cc2C1=Cc1cc(Cl)c(O)c(Cl)c1 | cell-free assay | – | – | 0.5 µM | remaining signal | 90.9%
CC(C)(O)[C@H]1CC[C@H](Nc2ccc3ncc(-c4cccc(C(F)(F)F)c4)n3n2)CC1 | enzyme activity | inhibitor | – | 1 µM | remaining activity | 93.5%
CC(C)(C)c1nc2c(s1)c1nc(N)ncc1c1ccc(NS(=O)(=O)c3c(F)cccc3F)c(F)c12 | enzyme activity | inhibitor | radiometric | 1 µM | remaining activity | 91%
CC(C)(O)c1cncc(-c2nc3ccc(F)cc3n2C2CC2)c1 | cell-free assay | – | competition with immobilised ligand | 1 µM | remaining binding | 99%
CNC(=O)c1cc(Oc2ccc(NC(=O)Nc3ccc(Cl)c(C(F)(F)F)c3)cc2)ccn1 | enzyme activity | inhibitor | – | 10 µM | inhibition | 95%
